H69AR growth 86K = proliferation blockers of H69AR lung cancer cells, primary screen, cell-based, human, 86K library | H69AR lung tumor viability, ATP luminescence, 72 h; hits give low values | viability, % at 10 µM | 85,000 compounds, 6% hits | AID 598, 2007;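 active = viability at or below 40%; inactive = viability above 40%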;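 also: multidrug resistant small cell line overexpressing MRP-1 efflux transporter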
Lung fibro prol = antiproliferative effect on LL 47 fibroblasts – human, LL 47 cells, CellTiter-Glo luminescence, primary screen; LL 47 human lung fibroblast viability, ATP luminescence; hits give low values; viability, % at 10 µM; AID 719, 2007; 85,000 compounds, 1.1% hits;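 active = viability at or below 50% in the single dose screen; inactive = viability above 50%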;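 also: compound exposure lasted 72 h before the ATP readout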
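Signal: luminescent ATP detection, CellTiter-Glo; assay system: LL 47 human lung fibroblasts; input: 1,150 cells/well; incubation: overnight cell rest, 72 h compound treatment at 37 °C; measure: % viability versus median cells-only luminescence; medium: IMEM growth medium with 15% fetal bovine serum; dosing: compound addition at 0.1% DMSO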
Jurkat tox 60K = cytotoxicity toward Jurkat T cells, primary screen, cytotoxicity control, cell-based, Jurkat E6.1, 60K MLSMR library. Jurkat E6.1 viability, ATP luminescence, 48 h. inhibition, % at 4 µM. 56,000 compounds, 1.2% hits;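 active = inhibition above the mean inhibition of all tested compounds plus 3 SD, cut at about 28% in these data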
HUVEC prolif 384 = inhibitors of HUVEC proliferation, primary screen, cell-based, 384-well | 86,000 compounds, 1.1% hits | viability, % at 10 µM (by protocol) | CellTiter-Glo luminescence, 72 h; hits give low values;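 active = viability at or below 30%; inactive = viability above 30%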
Numbers stand for hits; 0 = inactive; - = not tested or not shown. A selection: hits, their analogues and other compounds. The true share with any hit is near 6.6%.

SMILES	H69AR growth 86K	Lung fibro prol	Jurkat tox 60K	HUVEC prolif 384
NC(=S)NNc1cc(Cl)cc(Cl)c1	0	0	-	0
CCC(C)NC(=O)c1ccccc1NC(=O)COc1ccc(OC)cc1 (centres undefined)	31.7	0	-	0
CN1CCN(c2nc(-c3cccnc3)nc3ccccc23)CC1	0	0	0	0
COc1ccc(N(C(=O)C(C)C)S(=O)(=O)c2cccs2)cc1	17.5	0	-	0
C=C(C)CN1CCN(c2c(CCC#N)c(C)c(C#N)c3nc4ccccc4n23)CC1	38	0	-	0
CS(=O)(=O)N1CCc2cc(-c3csc(NC(=O)Cc4cccs4)n3)ccc21	0	0	70	0
CC(=O)Nc1ccc(S(=O)(=O)Nc2ccc(N3CCOCC3)cc2)cc1	0	0	0	0
CSc1nnc(-c2sc3cc(C(F)(F)F)cnc3c2-c2ccccc2)n1C	25.0	0	-	0
Cn1c(=O)c2c(SCC(=O)N3CCCc4ccccc43)nc(CC(C)(C)C)nc2n(C)c1=O	30	0	0	0
Nc1c(-c2ccccc2)cnn1C1CCS(=O)(=O)C1 (centres undefined)	0	0	-	0
CCCCCc1nnc(NC(=O)C(=O)OCC)s1	0	0	-	0
O=S(=O)(CCSc1ccccn1)c1nc2ccccc2s1	1.9	42.8	49.8	0
Cc1ccc2[nH]c(=O)c3cc(C(=O)N(CCCOC(C)C)Cc4ccco4)sc3c2c1	0	0	-	0
CC(c1nc2ccccc2c(=O)[nH]1)N1CCN(C)CC1 (centres undefined)	0	0	-	0
CC1CCCN(c2nc3c(c(=O)[nH]c(=O)n3C)n2CCCc2ccccc2)C1 (centres undefined)	0	0	-	0
CCCOC(=O)c1ccc(Oc2cn[nH]c2-c2ccc(OC)cc2O)cc1	0	0	0	8.5
Cc1ccc(C2Nc3ccccc3C(=O)N2Cc2ccco2)cc1 (centres undefined)	29.8	0	0	0
O=C(Nc1ccc(N2CCCC2)cc1)c1cccc(F)c1	0	0	69	0
CC12CC(c3ccccc3O1)N(C(=O)c1ccco1)C(=S)N2c1ccc(F)cc1 (centres undefined)	6.4	0	-	0
Cc1nc(-c2ccccc2)nc2[nH]ccc(=O)c12	0	0	-	0
CCCCNc1nc(N(C)c2ccccc2)nc(-n2ccnc2)n1	33	0	0	0
Cc1c(CN(C)C)c2c(n1Cc1ccccc1)C(=O)c1ccccc1-2	38	0	-	0
COC(=O)c1c(NC(=O)c2nc3ccccc3s2)sc2c1CCN(C(C)=O)C2	0	3.4	0	4.2
CCCCc1nc2sc3c(SCC(=O)NCc4ccco4)ncnc3c2c2c1CCC2	32	47	-	0
COc1cc(NC(=O)c2cc3c(C)nc4ccccc4c3o2)cc(OC)c1OC	35	0	0	0
SMILES	H69AR growth 86K	Lung fibro prol	Jurkat tox 60K	HUVEC prolif 384
O=C(Nc1cc(Cl)ccc1Cl)c1ccc(OC(=O)c2ccco2)cc1	0	0	-	0
CCCOc1ccc(CC(=O)NCC2(c3ccccc3)CCOCC2)cc1OC	0	0	-	0
C/C(CC(C)(C)C1CCCCC1)=N\NC(N)=S	24	0	-	0
CC(C)Cc1nnc(NC(=O)c2ccncc2)s1	0	0	0	0
O=C(c1ccc2c3c(cccc13)C(=O)N(O)C2=O)N1CCCCC1	25	0	-	0
COc1ccc(-c2c3c(nc4sc(C(=O)Nc5ccccc5)c(N)c24)CCC3)cc1	30	0	-	0
COc1cccc(NC(=O)CSc2nc3n[nH]c(C)c3c(=N)n2-c2cccc(OC)c2)c1	0	0	0	0
O=C(COc1ccc(Cl)cc1)Nc1ccccc1C(=O)NCc1ccco1	0	37.1	0	0
COc1ccc2[nH]c(=O)c(C(c3nnnn3C3CCCC3)N3CCN(Cc4ccc5c(c4)OCO5)CC3)cc2c1 (centres undefined)	0	0	-	0
CSc1nncc(=O)[nH]1	0	3.6	-	0
CCOC(=O)N1CCN(C(=O)c2cc(-c3ccc(OCC)cc3)nc3ccccc23)CC1	16	0	87	0
CC(C)C(NS(=O)(=O)c1cccs1)C(=O)N1CCc2ccccc2C1 (centres undefined)	0	0	0	0
C=C(C)C(=O)OC1(C(F)(F)F)Oc2cc(C)ccc2NC1=O (centres undefined)	1.5	17.4	-	15.0
CCOc1ccc(Cl)cc1S(=O)(=O)N1CCN(c2ccc(C)c(C)c2)CC1	39	0	-	0
Cc1nc(=O)c(-c2ccccc2)c(C)n1Cc1ccccc1	0	0	0	0
CCOc1ccc2nc(NC(=O)CS(=O)(=O)c3ccccc3)sc2c1	0	0	0	0
Cc1ccc(SC(=O)COc2ccccc2C)cc1	1.7	0	-	0
CCOC(=O)c1ccc(NC(=O)C2CCCN(S(=O)(=O)c3ccc(F)cc3)C2)cc1 (centres undefined)	20	0	-	0
Fc1ccc(-c2nc3n(n2)Cc2ccccc2-3)cc1	37	0	0	0
COc1ccc(NC(=O)c2nc[nH]c2C(=O)Nc2ccccc2C)cc1	19.7	0	0	0
Cc1ccc(S(=O)(=O)N2CCCC(C(=O)Nc3cccnc3)C2)cc1 (centres undefined)	0	0	-	0
CCCn1c(CCC(=O)Nc2ccccc2Cc2ccccc2)nc2cc(S(=O)(=O)N3CCOCC3)ccc21	39	0	-	0
Cc1cc(=O)n2nc(N3CCC(C(=O)NCCC4=CCCCC4)CC3)sc2n1	0	0	0	0
COc1cccc(CNC(=O)c2nnn(CC(=O)Nc3ccc(C)c(C)c3)c2N)c1	0	0	-	0
CCCCOc1ccc(CN(C)c2ncnc(N)n2)cc1	35	0	-	0
SMILES	H69AR growth 86K	Lung fibro prol	Jurkat tox 60K	HUVEC prolif 384
COc1ccc(NC(=O)c2ccccc2NC(=O)COc2ccccc2)cc1	0	0	-	0
C/C(N)=C(/C#N)C(=O)COC(=O)CC12CC3CC(CC(C3)C1)C2	0	0	-	0
Cc1nc(C)c2c(=O)cc(-c3ccccc3)[nH]c2n1	31	0	54	0
O=C(O/N=C/C1=C(Cl)c2ccccc2CC1)c1ccc(F)cc1	0	0	-	0
COc1cc2ccc(=O)oc2c(O)c1OCC=C(C)C	36.7	0	0	0
COc1ccc(C(=O)Nc2ccccc2C(N)=O)cc1	0	0	0	0
CN1CCN(CCC(=O)N2c3ccccc3Sc3ccc(Cl)cc32)CC1	0	0	-	0
COc1ccccc1C1Nc2cccc3cccc(c23)N1	0	0	-	0
CCOc1cccc(-c2nnc3sc(-c4cc(OC)c(OC)c(OC)c4)nn23)c1	19	0	-	28
CC(C)n1c(SCC(=O)Nc2nc3c(s2)CCCC3)nc2c1c(=O)n(C)c(=O)n2C	34	0	-	0
c1ccc2sc(SCc3ccc(-c4nnco4)cc3)nc2c1	0	0	0	0
CCC(=O)Nc1nnc(SCC(=O)N2c3ccccc3CC2C)s1 (centres undefined)	0	37	-	0
COC(=O)c1ccc(NC2(C#N)C(=O)Nc3ccccc32)cc1 (centres undefined)	23.1	0	0	0
Cc1ccc(CCNC(=O)C2CCCN(c3nc4ccccc4o3)C2)cc1 (centres undefined)	0	0	0	0
OCC1OC(n2nc3ccccc3n2)C(O)C(O)C1O (centres undefined)	0	0	0	0
